# Only some compounds are listed: those with a hit (about 2.4% of all), similar ones and a draw of the others.
# DNMT1 block – blocks human DNA methyltransferase DNMT1. P26358. DNMT1 molecular beacon, Hinp1I cleavage, fluorescence. inhibition (reported as % activation of signal), % at 10 µM. actives 0.83% (n = 360,000). AID 588458; in the data active = inhibition above about 50%
# Scp-1 inhibitor – blocks human Scp-1 phosphatase activity | Recombinant Scp1, phosphopeptide, malachite green phosphate absorbance | inhibition, % at 20 µM | actives 0.88% (n = 340,000);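 active = inhibition above about 50% at 20 µM, limit read from the data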;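 note: plate controls were DMSO wells with enzyme for no effect and wells lacking enzyme for full effect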
# Target sequence (Q9GZU7 76-261 limits assumed): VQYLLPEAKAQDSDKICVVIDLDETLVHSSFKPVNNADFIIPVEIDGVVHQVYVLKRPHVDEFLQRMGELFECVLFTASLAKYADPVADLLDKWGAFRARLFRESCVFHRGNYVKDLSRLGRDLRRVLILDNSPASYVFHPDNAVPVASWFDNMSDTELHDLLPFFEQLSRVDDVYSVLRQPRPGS
#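 System: truncated SCP-1 phosphatase (76-261aa); medium: Tris acetate buffer pH 5.5 with MgCl2 and Tween-20; incubation: 45 min room-temperature reaction, 5 min colour, 30 min stabiliser; compound: single 20 µM dose, 1% DMSO; reagent: Phosphorylated 17-residue peptide substrate; read-out: % inhibition at 20 µM; technique: colorimetric free-phosphate detection, absorbance 630 nm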
# STEP inh – STEP (human) phosphatase inhibition | P54829 | recombinant STEP, OMFP fluorogenic substrate, fluorescence | inhibition, % at 20 µM | actives 0.25% (n = 360,000);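 active = inhibition at 20 µM, scaled per plate between control wells, above about 37%, limit read from the data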;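 note: 0% = DMSO with enzyme and substrate and 100% = substrate only without enzyme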
#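 System: STEP phosphatase, cell-free reaction; Buffer or medium: Bis-Tris pH 6.0 buffer with DTT, detergent; Incubation: 20 min at room temperature, dark; Measured by: fluorescence, 480/540 nm.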
# LMPTP block – LMPTP (human) inhibition; recombinant LMPTP-A, OMFP fluorogenic substrate, fluorescence intensity; inhibition, % at 20 µM; actives 0.22% (n = 360,000); AID 651560;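 active = compounds that cut the enzyme signal by at least half of the control window in the single-dose screen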;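 note: plate controls were DMSO wells with enzyme plus substrate for no effect and substrate without enzyme for full effect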
# Target sequence (P24666 whole entry, looked up): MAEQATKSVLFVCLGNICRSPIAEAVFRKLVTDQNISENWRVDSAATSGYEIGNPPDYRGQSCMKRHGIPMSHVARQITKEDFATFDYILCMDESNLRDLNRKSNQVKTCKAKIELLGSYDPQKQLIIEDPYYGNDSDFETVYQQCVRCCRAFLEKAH
#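 Test system: LMPTP-A phosphatase enzyme; input: 0.625 nM LMPTP-A final; reagent: OMFP substrate, 400 µM final; compound dosing: 20 µM single dose, 3% DMSO; incubation: 50 min dark incubation at room temperature; measured by: endpoint fluorescence intensity from OMFP dephosphorylation; measure: % inhibition relative to no-enzyme and uninhibited control wells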
# NadD block – inhibitors of Staphylococcus aureus NadD; purified NadD enzyme, colorimetric absorbance read-out; inhibition, % at 20 µM; actives 0.78% (n = 360,000); in the data active = inhibition above about 26%
# SUMO1-SIM PPI – alters human SUMO1 binding to SIM partners; inhibition, % at 20 µM; SUMO1 binding to a labelled peptide, TR-FRET, 1 h; AID 602429; P63165; actives 0.33% (n = 360,000); in the data active = inhibition above about 37%
# Target sequence (P63165 whole entry, looked up): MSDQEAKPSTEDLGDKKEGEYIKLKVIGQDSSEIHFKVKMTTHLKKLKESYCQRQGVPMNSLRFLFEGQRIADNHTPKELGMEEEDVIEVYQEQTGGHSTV
# NadD conf – NadD (S. aureus) inhibition, single concentration confirmation; inhibition, % at 20 µM; actives 13% (n = 2,000); purified S. aureus NadD, colorimetric enzyme assay; shares compounds with NadD block; in the data active = inhibition mostly above about 42%, no sharp cut-off; inactive = mostly below about 42%
# Active calls of the source: *; nt = not tested or not shown.
SMILES,DNMT1 block,Scp-1 inhibitor,STEP inh,LMPTP block,NadD block,SUMO1-SIM PPI,NadD conf
CC1CCCC(C)N1c1nnc(NC(=O)c2cc(-c3ccc(Br)cc3)on2)s1 (stereo unspecified),20,6,2,-1,41*,3,20
O=C(c1ccco1)N(Cc1cccc([N+](=O)[O-])c1)c1ccc(Br)cc1,-5,-10,1,1,-7,-15,nt
Clc1ccc(CN=C2Nc3ccccc3CS2)cc1,-4,-10,-2,2,3,0,nt
O=C(NCCNC(=O)c1ccco1)c1cccc(F)c1,2,-3,3,-1,0,0,nt
O=C(COC(=O)c1cnccn1)c1ccc2ccccc2c1,1,-3,1,-3,1,-15,nt
O=C1CC(c2ccco2)Cc2nc(Nc3nc(-c4ccccc4)c4ccccc4n3)ncc21 (stereo unspecified),48,25,2,61*,57*,5,32
COc1cccc(N2CC(C(=O)Nc3nnc(SCC(=O)N4CCOCC4)s3)CC2=O)c1 (stereo unspecified),2,19,2,0,6,3,nt
C#CCOCCOCCOCCNc1nc(N2CCN(C(=O)CCCCCCCCCCNC(=O)Cn3cc(C[C@@H](C)O)nn3)CC2)nc(N2CCN(C(=O)CCCCCCCCCCNC(=O)Cn3cc(C[C@@H](C)O)nn3)CC2)n1,-37,11,1,0,6,10,nt
Cn1c(=O)n(Cc2ccccc2Cl)c2ccccc21,-2,0,1,1,-3,2,nt
O=C(O)c1cccc(-n2cccc2/C=C2/NC(=O)N(c3ccc(Cl)cc3)C2=O)c1,87*,81*,94*,81*,43*,106*,61*
COCCn1c(C)cc(C2=NNC(=Nc3ccccc3)SC2)c1C,-34,6,-7,-1,36*,-2,4
COc1ccc(CN2CCN(c3nc4ccccc4s3)CC2)cc1,1,-6,-2,-1,-12,-2,nt
Cc1ccc(C)c2nc3sc(C(=O)N4CCCc5ccccc54)c(N)c3cc12,-3,-7,-4,4,32*,-14,7
O=C(Nc1ccc([N+](=O)[O-])cc1)Nc1nc(-c2ccc(Cl)s2)cs1,41,-5,-2,1,51*,1,5
COCCNC(=O)CSc1c2c(nc3ccc(Cl)cc13)CCCC2,0,-4,-3,-1,3,-7,nt
Cc1ccc2[nH]c(=O)c(C(c3nnnn3Cc3ccccc3)N3CCc4ccccc43)cc2c1 (stereo unspecified),-24,-7,0,3,32*,-43,22
CCOc1ccc(-n2ccnc2SCC(=O)Nc2nnc(C)s2)cc1,0,-7,1,-2,-7,0,nt
Cc1ccc(S(=O)(=O)c2n[nH]n3c2nc(=O)c2ccccc23)cc1,1,-5,0,-1,-3,17,nt
Cc1ccc(-c2cc(-c3ccccc3)c(C#N)c(N)n2)o1,-18,-4,-1,0,41*,-2,48
Cc1cc(-c2csc(NC(=O)c3ccc(C#N)cc3)n2)c(C)n1Cc1ccco1,10,4,1,0,34*,7,24
Cc1ccc(CNC(=O)c2ccc(N3CCC4(CC3)CC(c3cccc(Br)c3)=NO4)c(NC(=O)c3cccc(C)c3)c2)cc1,-1,0,5,5,36*,4,1
CCCCOc1ccc(-c2c(C#N)c(N)[nH]c(=S)c2C#N)cc1,-4,-11,2,2,31*,-8,29
Nc1c(Cl)ncnc1NCc1cccnc1,1,-9,-2,0,-5,5,nt
O=C(O)CC(SCc1ccc(C(=O)O)o1)C(=O)O (stereo unspecified),0,3,-1,-1,-1,-1,nt
CSCC(C)N1CCC(n2nccc2NC(=O)c2ccc3c(c2)OCO3)CC1 (stereo unspecified),2,-11,-2,0,-4,-3,nt
SMILES,DNMT1 block,Scp-1 inhibitor,STEP inh,LMPTP block,NadD block,SUMO1-SIM PPI,NadD conf
COc1ccc(CNC(=O)CCCn2nc(C)c([N+](=O)[O-])c2C)cc1OC,0,-1,-2,-1,-5,-1,nt
Cc1ccccc1C(=O)N=c1ccn(-c2nc3ccccc3nc2NS(=O)(=O)c2ccc(F)cc2)cc1,0,25,2,0,30*,-13,56*
Cc1ccc(-c2csc(/C=C3/SC(C)C(=O)N3CC(=O)Nc3ccccc3F)n2)cc1 (stereo unspecified),6,-1,1,2,22,-3,nt
O=C(CN1CCc2ccccc21)Nc1ccc2c(c1)OCO2,-16,-2,2,1,56*,-19,8
Nc1c(C(=O)Nc2nc3ccccc3s2)sc2nc(-c3cccs3)ccc12,37,3,-7,8,34*,-3,23
O=c1cc[nH]c2c(Cl)cccc12,2,-1,0,-1,0,3,nt
Cc1ccc(Cn2c(N)c(S(=O)(=O)c3cccs3)c3nc4ccccc4nc32)cc1,-4,-4,0,1,32*,1,30
CC(C)c1nnc(NC(=O)CCC(=O)N2CCN(Cc3ccccc3)CC2)s1,1,-7,-1,-1,-3,0,nt
Cc1nn(-c2ccccc2)c(N2CCCC2)c1/C=N/NC(=O)c1cccc(S(=O)(=O)Nc2ccc(Cl)cc2)c1,-20,-17,0,3,53*,12,55*
CSc1nc2n(n1)C(c1cccc(F)c1)C(C(=O)Nc1ccc(C)cc1C)=C(C)N2 (stereo unspecified),38,-12,-8,-3,1,-1,nt
N#C/C(=C\c1ccc(Oc2ccc(C(F)(F)F)cc2[N+](=O)[O-])cc1)c1nc2ccccc2[nH]1,-14,6,6,1,40*,-12,11
NCCCC[C@@H]1NC(=O)c2cc([N+](=O)[O-])cc(I)c2SC[C@@H](C(N)=O)NC(=O)[C@H](Cc2ccc(O)cc2)NC1=O,13,9,3,12,42*,-55,6
Cc1ccc(CNC(=O)c2ccc(N3CCC4(CC3)CC(c3ccccc3)=NO4)c(NC(=O)c3ccc(Cl)c([N+](=O)[O-])c3)c2)cc1,9,-3,5,1,36*,2,-4
CCCN(CCC)C(C(=O)Nc1cccc(OC)c1)c1ccccc1 (stereo unspecified),-2,-15,-2,0,-2,1,nt
CC(C)C[C@H]1CN([C@@H](Cc2ccccc2)CN2CCC[C@H]2CN2C(=O)C(=O)NC[C@@H]2Cc2ccc(O)cc2)C(=O)C(=O)N1CC1CCCCC1,nt,nt,nt,1,31*,5,40
COc1cccc2cc(/C(C)=N/Nc3nc(-c4cc(C)ccc4C)cs3)c(=O)oc12,8,0,-4,1,34*,-6,20
CCC1CCCCN1C(=O)CCn1ccnc1 (stereo unspecified),0,-1,2,-1,-1,-1,nt

# Screening data: PubChem BioAssay, Sanford-Burnham Center for Chemical Genomics
